Experimental data from PubChem BioAssay AID2152 (The Scripps Research Institute Molecular Screening Center, 2009).
Among all 2,300 compounds or so, about 25 (1%) were called active.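 Rule for the calls: active = mean inhibition over three replicate wells above the hit threshold derived in the earlier primary screen (cut at about 45% in these data); inactive = the rest.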 What follows is part of a selection rich in actives, with near analogues and random picks from the rest.

system: Hepatitis C virus core protein (core106 dimerization); experiment: blockers of core106 self-association – biochemical, TR-FRET, triplicate, confirmation (AID 2152); conditions: TR-FRET GST-/Flag-core106 dimerization, HTRF; at 5 µM; active compounds read high;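 note: 0% = DMSO wells and 100% = unlabelled core106 competitor control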
Procedure, shortened: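 Test system – GST- and Flag-tagged HCV core106 peptides, dimerization via antibody TR-FRET · Amount – 17 nM Flag- plus 13.5 nM GST-core106 · Schedule – 4 h incubation, 22.5 °C · Compound dosing – one 5 µM dose, 0.5% DMSO · Detection – TR-FRET, 340 nm excitation, 671/617 nm emission · Reagent – Eu(K)-anti-GST plus XL665-anti-FLAG antibodies · Read-out basis – percent inhibition from emission ratio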

inhibition, inactive:
O=C(NCc1cccnc1)c1ccc(COc2cccc3ccccc23)o1 4.61%
O=[N+]([O-])c1ccc(Oc2cc(NC3CCCCCCC3)c([N+](=O)[O-])cc2[N+](=O)[O-])cc1 -0.42%
Cc1ccc2nc(C)cc(C(=O)OCC(=O)c3ccc(Cl)c([N+](=O)[O-])c3)c2c1 -4.97%
CCOc1ccccc1C1C(C#N)=C(N)SC(N)=C1C#N 1.92%
O=C(Nc1ccc(NC(=S)NC(=O)C(c2ccccc2)c2ccccc2)cc1)c1ccccc1 5.69%
CC(=O)Nc1ccc(NC(=O)c2ccc(COc3ccccc3)cc2)cc1 -12.8%
CCOc1ccc(C2C(C#N)=C(N)SC(N)=C2C#N)cc1OCC 31.4%
COc1ccc(-n2c(-c3ccccc3)nc(=S)c3c2CCCC3)cc1 33.8%
COC(=O)/C=c1/s/c(=C(\C#N)C(=O)NCc2ccco2)n(-c2ccc(C)cc2)c1=O -4.05%
CCN(CC(=O)Nc1ccc(OC)cc1)C(=O)Cc1cccs1 6.25%
COc1ccc(/C=N\NS(=O)(=O)c2ccc(Cl)cc2)cc1COc1ccccc1[N+](=O)[O-] -7.14%
COc1ccc(CC(=O)OCC(=O)Nc2ncc(Cl)cc2Cl)cc1 -1.83%
c1ccc(-c2cc(-c3nn4c(-c5ccco5)nnc4s3)c3ccccc3n2)cc1 16.7%
COc1cccc(NC(=O)c2cc(-c3ccc(C)o3)nc3ccccc23)c1 -3.59%
O=c1cc(-c2ccccc2Cl)c2c([nH]1)CCC2 -2.22%
COC/C=C/C1=CC2=CC(=O)C(C)(OC(=O)c3cnc4ccccc4n3)C(=O)C2=CN1Cc1ccc(OC)cc1 (centres undefined) 2.72%
COc1cc(OC)c(NC(=O)CN(C)S(=O)(=O)c2ccc(-c3ccc(=O)[nH]n3)s2)cc1Cl -0.24%
CCN(CC)c1cc2nc(C)n(Cc3ccccc3)c(=O)c2cc1NC(=O)C1CC1 3.07%
Cc1cc(Cl)ccc1OC(C)C(=O)Nc1ccc(S(=O)(=O)Nc2cnc3ccccc3n2)cc1 (centres undefined) -3.49%
COc1ccc(CCNC(=O)c2ccc3c(c2)NC(=O)C(CSCc2cc(C)ccc2C)N3)cc1OC (centres undefined) 2.87%
COc1ccc(C(=O)[C@H]2[C@H]3C(=O)N(c4ccc(C)cc4)C(=O)[C@H]3C3C=CC=NN32)cc1 (some centres undefined) 2.52%
Cc1cc([N+](=O)[O-])cc2c1NC(c1ccccn1)C1CC=CC21 (centres undefined) 8.17%
O=C(/C=C/c1ccc2ccccc2n1)N1CCN(c2ccccc2)CC1 -3.48%
O=C(c1ccco1)N1CCN(c2nc(C3CC3)nc3c2nnn3Cc2ccccc2Cl)CC1 -2.25%
C=CCOc1ccc(-c2nc3c(c(=O)[nH]c(=O)n3Cc3ccccc3)n2CCCOC)cc1 3%
COC(=O)c1ccccc1NC(=O)CN1C(=O)C2CCCN2c2ncc(Cl)cc21 (centres undefined) 4.11%
COc1ccc(C2C(C#N)=C(N)SC(N)=C2C#N)cc1OC 2.28%
Cc1ccc(-c2csc(C3=C(O)CN(NC(=O)c4ccc([N+](=O)[O-])cc4)C3=N)n2)cc1 6.2%
O=C1CCCC2=C1C(c1cn(-c3ccccc3)nc1-c1cccs1)c1c([nH]c(=O)[nH]c1=O)N2 (centres undefined) 0.06%
Cc1ccc(C2C(C#N)=C(N)Oc3c2sc2ccccc32)o1 (centres undefined) 14%
CC1=CC(=O)c2c(O)ccc(O)c2C1=O 35%
Cc1oc(-c2ccc(F)cc2)cc1-c1nn2c(-c3ccoc3C)nnc2s1 20.6%
CCOC(=O)c1cccc(NC(=O)C2CCCN(c3nnc(N4CCCC4=O)s3)C2)c1 (centres undefined) -7.1%
COc1ccc(/C=N/NC(=O)c2nn(-c3ccc(Cl)cc3)c(=O)c3c(N)scc23)cc1 9.33%
O=C(Nc1ccccc1)c1ccc(Nc2c([N+](=O)[O-])cc([N+](=O)[O-])c3ccccc23)cc1 1.02%
CNC(=O)COC(=O)c1cc(-c2ccco2)nc2ccccc12 12.2%
CC(C)(C)C(=O)COC(=O)c1c2c(nc3ccccc13)CCC2 -3.89%
CC(C)Cn1c(-c2ccccc2)nc(=S)c2c1CCCC2 2.05%
N#C/C(=N\Nc1ccc(S(=O)(=O)N2CCc3ccccc32)cc1)C(N)=S -0.77%
COc1ccc(N2CCN(C(=O)c3ccc4c(c3)NC(=O)C(CSCc3ccc(C)cc3)N4)CC2)cc1 (centres undefined) 27%
CC1CCCCC12NC(=O)N(CC(=O)c1ccc[nH]1)C2=O (centres undefined) -2.48%
O=C(NCc1ccco1)C(c1ccco1)N(C(=O)Cn1nnc2ccccc21)c1ccc2c(c1)CCC2 (centres undefined) 6.56%
Cc1ccc(NC(=O)CN2C(=O)N/C(=C/c3ccco3)C2=O)cc1 -4.53%
O=Cc1cn(-c2ccccc2)nc1-c1cc2c(ccc3ccccc32)oc1=O -0.21%
O=C(COc1ccc([N+](=O)[O-])cc1)Nc1nnc(-c2cccnc2)s1 16.4%
O=C(CN1CCN(c2ccc(F)cc2)CC1)NC(=O)NCc1ccco1 -6.85%
COC(=O)c1ccc(Oc2coc3cc(OCc4cnn(-c5ccccc5)c4)ccc3c2=O)cc1 -4.6%
C=CCn1c(C)cc(C(=O)COC(=O)c2ccc3c(c2)NC(=O)CS3)c1C -0.86%
O=C(N/N=C/c1ccc([N+](=O)[O-])o1)c1cn(-c2ccccc2)nc1-c1ccc(Cl)cc1 -1.11%
CN(CC(=O)Nc1c(Cl)cccc1Cl)C(=O)c1cccc(-n2cccc2)c1 2.1%
O=c1ccc2c(-c3ccccc3)c3ccc(O)cc3oc-2c1 -13.9%
Cc1ccc(C)c(S(=O)(=O)N2CCC(c3nc4c(nnn4Cc4ccc5c(c4)OCCO5)c(=O)[nH]3)CC2)c1 7.31%
CC(=O)Oc1ccc(C(=O)[C@H]2[C@H]3C(=O)N(c4ccccc4)C(=O)[C@H]3[C@@H]3C=CC=NN32)cc1 -1.31%
COc1ccc(C=O)cc1COc1ccc(F)cc1F -6.06%
COc1ccc(-c2cc(C(=O)Nc3sc4c(c3C#N)CCCC4)c3ccccc3n2)cc1OC -1.02%
COc1ccccc1NC(=O)c1ccc(SCC(=O)NCc2ccccc2Cl)c([N+](=O)[O-])c1 -1.75%
CCN(CC)c1ccc(/C=N/NC(=O)Cc2nnc(NC(=O)Nc3ccccc3)s2)cc1 -1.4%
O=C(N/N=C/c1ccc(N2CCCCC2)o1)C(O)(c1ccccc1)c1ccccc1 -3.6%
O=C(/C=C\c1ccc2c(c1)OCO2)Nc1c2c(nn1-c1ccc(Cl)cc1)CSC2 -1.47%
COc1ccc(C2=NN(C(=O)CSc3nc(=O)n4cccc(C)c4n3)C(c3ccc(C)cc3)C2)cc1 (centres undefined) 21.8%
CCCc1nc2sc3c(SCC(=O)NCc4ccco4)ncnc3c2c2c1CCC2 15.9%
COC(=O)c1ccc(Nc2cc(C)nc(-c3ccccc3O)n2)cc1 6.69%
O=C(COC(=O)/C=C/c1ccc(Br)o1)Nc1ccc2[nH]c(=O)[nH]c2c1 24.5%
N#Cc1c(-c2ccco2)cc(-c2ccccn2)nc1N 3.09%
Cc1ccc(NC(=O)N(Cc2ccc3c(c2)OCO3)Cc2cc3cc4c(cc3[nH]c2=O)OCCO4)cc1 2.67%
O=C(COC(=O)C1c2ccccc2Oc2ccccc21)Nc1ccc2c(c1)OCO2 -1.06%
C=CCn1nnc2sc3c(c2c1=O)CCC(C)C3 (centres undefined) -1.29%
COc1ccccc1Nc1ncc(-c2cccs2)s1 -8.18%
O=C(Nc1ccc(N2CCCC2)c(Cl)c1)c1cccc(-c2cc3ccccc3oc2=O)c1 -5.08%
CN(Cc1ccccc1)C(=O)C1CCN(S(=O)(=O)c2ccc3nc4c(c(C(=O)O)c3c2)CCCC4)CC1 3.04%
Cc1cccc(N(C)S(=O)(=O)c2ccc3c(c2)C(C)(C)C(=O)N3C)c1 4.84%

inhibition, active:
CCN(CC(=O)Nc1c(F)cccc1F)C(=O)/C=C/c1ccc2ccccc2n1 62.5%
O=C1c2c(O)cccc2Cc2cccc(O)c21 53.6%
CCOc1cc(/C=C2\C(=O)N(c3nc(-c4ccc(Br)cc4)cs3)N=C2c2ccccc2)ccc1O 58.1%
O=C(O)C1Nc2c(O)cccc2C2C=CCC12 (centres undefined) 53.8%
COc1ccccc1/C=C/C=c1\sc2nc(=O)c(Cc3ccccc3)nn2c1=O 46.4%
Cc1ccc(Cc2c(C)nc3nc(SCC(=O)NCCCN4CCCCCC4)nn3c2C)cc1 89.8%
C=C(NC(=O)C(=C)NC(=O)c1csc(C2=NC3c4csc(n4)C4NC(=O)c5csc(n5)C([C@@](C)(O)C(C)O)NC(=O)C5CSC(=N5)/C(=C\C)NC(=O)C(C(C)O)NC(=O)c5csc(n5)[C@]3(CC2)NC(=O)C(C)NC(=O)C(=C)NC(=O)C(C)NC(=O)C(C(C)CC)NC2C=Cc3c(C(C)O)cc(nc3C2O)C(=O)OC4C)n1)C(N)=O (some centres undefined) 47.5%
CC1=C(C#N)C(=O)N(C2CCS(=O)(=O)C2)C(=O)/C1=C\c1ccco1 (centres undefined) 56.2%
